Screening results from PubChem.
E coli Lon inh – inhibitors of E. coli Lon protease, primary screen, biochemical, fluorescence polarization; P0A9M0; purified E. coli Lon protease; inhibition, % at 7.94 µM; 360,000 compounds, 0.42% hits; in the data active means inhibition above about 13%, passing the limit was not always enough
TDP2 absorb – human TDP2 enzyme inhibitors, primary screen, biochemical, epi absorbance, recombinant enzyme; Tyrosyl-DNA phosphodiesterase 2 (Homo sapiens), O95551; T5PNP hydrolysis, p-nitrophenol absorbance 415 nm; inhibition, % at 12.8 µM; 370,000 compounds, 0.34% hits; AID 720702, 2013;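 active means inhibition above the mean of all tested compounds plus 3 SD, set per campaign, cut at about 25% in these data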
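System – recombinant human TDP2 · Quantity – TDP2 enzyme at 120 nM final · Doses – single concentration, 12.8 µM nominal, with 1% DMSO · Incubation – 2 h at 37 °C · Measured by – epi absorbance of p-nitrophenol freed from T5PNP by hydrolysis · Read-out – % inhibition relative to enzyme-containing and enzyme-free wells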
PAD4 inh – human PAD4 inhibitors, primary screen, biochemical, fluorescence polarization, 1536-well format. recombinant PAD4, RCA probe fluorescence polarization. inhibition, % at 6.36 µM. 330,000 compounds, 0.41% hits. AID 485272, 2010;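 active means percent inhibition above a cutoff equal to the mean of all tested compounds plus 3 SD, cut at about 15% in these data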
PRMT1 FP inh – PRMT1 methyltransferase inhibitors, primary screen, biochemical, fluorescence polarization; 370,000 compounds, 1.3% hits; recombinant PRMT1, activity-based probe fluorescence polarization; inhibition, % at 2.79 µM; AID 652257, 2013; Protein arginine N-methyltransferase 1 (Homo sapiens), Q99873;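 active means inhibition above about 21% made by adding two undisclosed values, limit read from the data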
Target sequence (Q99873 whole entry, looked up): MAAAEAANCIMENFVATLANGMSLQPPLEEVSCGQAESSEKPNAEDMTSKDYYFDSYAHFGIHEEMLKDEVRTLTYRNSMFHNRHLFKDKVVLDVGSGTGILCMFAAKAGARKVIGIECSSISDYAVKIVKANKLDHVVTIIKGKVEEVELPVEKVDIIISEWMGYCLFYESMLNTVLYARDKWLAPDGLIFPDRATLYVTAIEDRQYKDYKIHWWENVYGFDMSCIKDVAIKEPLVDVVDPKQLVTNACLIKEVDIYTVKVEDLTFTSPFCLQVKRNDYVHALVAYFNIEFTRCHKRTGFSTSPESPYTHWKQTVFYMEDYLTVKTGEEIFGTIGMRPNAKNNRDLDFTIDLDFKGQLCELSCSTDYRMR
GSTO1 counter – inhibitors of recombinant GSTO1, primary screen, counter-screen for RBBP9 inhibitor project, biochemical, fluorescence polarization. Glutathione S-transferase omega-1 (Homo sapiens), P78417. 300,000 compounds, 1.1% hits. activity-based probe fluorescence polarization. inhibition, % at 5.96 µM;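 active means inhibition above the campaign mean inhibition plus 3 SD, cut at about 35% in these data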
Target sequence (P78417 whole entry, looked up): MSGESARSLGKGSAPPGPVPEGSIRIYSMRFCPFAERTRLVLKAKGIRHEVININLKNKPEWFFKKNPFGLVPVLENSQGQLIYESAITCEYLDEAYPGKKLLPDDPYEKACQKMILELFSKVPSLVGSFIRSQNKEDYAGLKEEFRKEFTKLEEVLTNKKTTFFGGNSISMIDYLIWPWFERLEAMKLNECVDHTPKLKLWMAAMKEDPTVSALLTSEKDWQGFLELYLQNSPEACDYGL
Hits are given with their value; 0 = inactive; - = no result given. Hits are enriched below; roughly 2.5% of the tested compounds scored in any of these assays.

SMILES	E coli Lon inh	TDP2 absorb	PAD4 inh	PRMT1 FP inh	GSTO1 counter
O=C(COC(=O)c1ccc([N+](=O)[O-])s1)NC(c1ccccc1)c1ccccc1	0	0	0	0	37
COC/C=C/C1=CC2=CC(=O)C(C)(OC(=O)c3cnc4ccccc4n3)C(=O)C2=CO1 (stereo unspecified)	-	-	50	-	56
COc1cc(/C=C(\C#N)C(=O)c2ccc(O)c(O)c2)cc(I)c1O	0	0	0	29	45
O=C1NC[C@@H](CCCCN2C[C@H](Cc3ccc(O)cc3)N(CCc3ccccc3)C(=O)C2=O)N(CC2CCCCC2)C1=O	0	0	-	0	-
c1ccc(-c2c[nH]c3cccc(-c4cc5ccccc5o4)c23)cc1	-	0	-	0	-
Cc1nn(-c2ccccc2)c2c1C(c1ccc(F)cc1F)C(C#N)=C(N)O2 (stereo unspecified)	0	62.1	0	0	0
O=Cc1ccc(-c2cccc(C(=O)O)c2)o1	0	0	0	0	0
O=S(=O)(Nc1nc(-c2sccc2Cl)cs1)c1cc(Cl)ccc1Cl	0	-	0	-	40
COC(=O)C1CN(C2CC2)CCS(=O)(=O)N1Cc1cn(Cc2ccccc2)nn1 (stereo unspecified)	-	0	-	0	-
Oc1cc(Br)ccc1C=Nc1ccc(N2CCCCC2)cc1	0	0	0	0	53.0
C[C@@H]1ON(C)[C@H]2C[C@H]3c4[nH]c5c(-c6ccccc6)cccc5c4CCN3C(=O)[C@@H]12	-	0	-	0	-
CN(C)c1ccc(N=Nc2ccc(S(=O)(=O)O)cc2)c2ccccc12	0	0	0	0	36.9
COc1cc(-n2c(C)nc3cc(C(=O)N4CCCN(C(C)=O)CC4)ccc32)cc(OC)c1OC	-	0	-	0	-
CCCOc1ccc(C(=O)NNC(=S)NC(=O)c2cc(-c3ccc(Cl)cc3)nc3ccccc23)cc1	0	0	0	0	0
COC(=O)c1ccc2nc(-c3ccco3)c(Cc3ccccc3)n2c1	0	0	-	24	-
Cc1ccc2ccc(C)[n+](CCCS(=O)(=O)[O-])c2c1	0	0	0	0	0
CN(CCOC(=O)c1cc2ccccc2o1)C1CN(Cc2cn(Cc3ccccc3C(F)(F)F)nn2)S(=O)(=O)C1 (stereo unspecified)	-	0	-	0	-
Cc1cc(C(=O)NCc2ccco2)on1	0	0	0	23.7	0
O=C(N/N=C\c1ccc([N+](=O)[O-])s1)c1cncc(Br)c1	0	0	0	0	43
O=[N+]([O-])c1c(NCCCO)cc(Sc2nc3ccccc3s2)c2nonc12	0	-	0	-	0
Cc1ccc(-c2cc(C(=O)NN=Cc3c(O)ccc4ccccc34)[nH]n2)cc1C	-	0	-	0	-
O=C(CCCCCN1C(=O)C2C3C=CC(C3)C2C1=O)Nc1ccc2ncccc2c1 (stereo unspecified)	-	0	-	0	-
COc1ccccc1N1CCN(C2C(=O)Nc3ccccc3-n3nnnc32)CC1 (stereo unspecified)	-	0	-	0	-
Cc1cc(SCC(=O)c2ccc(O)c(O)c2)n2nc(C)c(-c3ccccc3)c2n1	0	0	0	0	35
O=C(N/N=C/c1cccs1)c1cncc(Br)c1	0	0	0	0	0
SMILES	E coli Lon inh	TDP2 absorb	PAD4 inh	PRMT1 FP inh	GSTO1 counter
COc1cc(-n2c(C)nc3cc(C(=O)N4CCCCC4)ccc32)cc(OC)c1OC	-	0	-	0	-
NC(=O)c1sc2nc3c(c(-c4ccco4)c2c1N)CCCC3	0	0	0	0	0
CC(Cl)C(=O)c1c[nH]c2ccccc12 (stereo unspecified)	0	0	0	0	37
Cc1cc2c(SCc3ccccc3Cl)nc(N)nc2nc1C	0	0	-	24	-
O=C1[C@@H](C2CCCCC2)[C@@H]2c3ccccc3C=NN2[C@@H]2c3ccccc3C=NN12	-	0	-	0	-
COc1ccc(C(=O)NCc2nnc(SCC(=O)Nc3nc4ccccc4s3)o2)cc1	0	0	0	23	0
C#CCNC(=O)C[C@@H]1C(=O)N(Cc2ccc(OC)cc2)/C2=C/CCCCC[C@@]21C(=O)OCC	-	0	-	0	-
OCC#Cc1ncc(C(F)(F)F)cc1Cl	0	0	0	0	83
COc1ccc(-c2nnc(SCC(=O)N/N=C\C=C/c3ccco3)n2-c2ccc(C)cc2)cc1	-	0	-	0	-
CC=CCn1c(SCc2ccccc2)nc2c1c(=O)[nH]c(=O)n2C	0	0	-	24.0	-
CN(CCOC(=O)c1cccs1)C1CN(Cc2cn(Cc3ccccc3Cl)nn2)S(=O)(=O)C1 (stereo unspecified)	-	0	-	0	-
CCCCNc1ccc2c(c1)OC[C@H](Cc1ccccc1)NS2(=O)=O	-	0	-	0	-
O=C(CSC1=NC2(CCCCC2)N=C1c1ccccc1)Nc1ccc2c(c1)OCCO2	0	0	0	22	0
CC(Oc1ccc2c(c1)oc(=O)c1ccccc12)C(=O)NC(Cc1c[nH]c2ccc(O)cc12)C(=O)O (stereo unspecified)	0	0	0	22.1	0
O=C(CCl)N1c2ccccc2OCC1c1ccccc1 (stereo unspecified)	0	0	0	0	64.4
O=C1CSC(=S)N1/N=C/c1ccc(O)c(O)c1O	0	-	0	-	67
N#CC1=C(N)Oc2cc(N)ccc2C1c1ccc(F)cc1 (stereo unspecified)	0	0	0	23	0
Cc1ccc2[nH]cc(C(=O)CCl)c2c1	0	0	0	0	93
O=C1CCC2(CCC(c3ccccc3)CC2)N1CCO (stereo unspecified)	-	0	-	0	-
Cc1cc(C(=O)OCC(=O)c2ccc(Cl)c([N+](=O)[O-])c2)c2cccc(C)c2n1	0	0	0	0	37
CC(C)CNc1cccc2c1S(=O)(=O)N(Cc1cn(Cc3cccc(F)c3)nn1)Cc1ccccc1O2	-	0	-	0	-
CCOC(=O)c1ccccc1NC(=O)N[C@@H](C)C(=O)OC	0	0	0	0	0
COc1ccc(S(=O)(=O)N2CCCN(CC(=O)Nc3ccc(OC)c(Cl)c3)CC2)cc1	0	0	0	0	36
CCCCCCCCN1C(=O)[C@@H](CC(=O)NCCC(C)C)C[C@@]2(C(=O)OC)C1=C[C@H](COCc1ccccc1)O[C@@H]2C	-	0	-	0	-
COc1ccccc1OS(=O)(=O)c1ccc(NC(C)=O)cc1	0	0	0	0	0
